Results collected from several papers.
Lines come from different studies, so protocols differ.
Target: Mitogen-activated protein kinase 14 (MAPK14, Homo sapiens, UniProt Q16539)

Cc1c[nH]c2nccc(Oc3c(F)cc(Nc4cc(Cl)nc(N)n4)cc3F)c12
remaining binding (cell-free assay, competition with immobilised ligand; 0.1 µM): 100%

COc1cnc(Nc2cccc(S(N)(=O)=O)c2)nc1N1CCN(c2ccccc2)C(=O)C1
remaining binding (binding, competition with immobilised ligand; 1 µM): 100%

C[C@@H]1CCN(c2nccc(-c3cnn4ncccc34)n2)C1
remaining binding (binding; 1 µM): 100%

Nc1ncc2c(n1)-c1c([nH]c3ccc(C#CC4CC4)cc13)CCCC2
remaining binding (binding, competition with immobilised ligand; 1 µM): 98%

COC(=O)Nc1nc2ccc(C(=O)c3ccccc3)cc2[nH]1
remaining binding (cell-free assay, competition with immobilised ligand; 10 µM): 17%

FC(F)(F)Oc1cccc(-c2cnc3ccc(-c4ccncc4)nn23)c1
remaining binding (cell-free assay, competition with immobilised ligand; 5 µM): 94%

C[C@@H]1CN(c2ccc3ncc(-c4ccc5[nH]nc(C6CC6)c5c4)n3n2)C[C@H](C)O1
remaining binding (binding, competition with immobilised ligand; 50 nM): 100%

Cc1cnc(Nc2ccc(C(=O)N3CCC(N4CCCC4)CC3)cc2)nc1-c1cc2ccccc2s1
remaining binding (binding, competition with immobilised ligand; 1 µM): 100%

c1cnn2ncc(-c3ccnc(N4CCC45COC5)n3)c2c1
remaining binding (binding; 1 µM): 87%

O=C(Nc1c[nH]nc1C(=O)NC1CCNCC1)c1cc(F)cc(F)c1
remaining binding (binding, competition with immobilised ligand; 1 µM): 100%

N[C@@H]1CCN(c2nccc(-c3cnn4ncccc34)n2)C1
remaining binding (binding; 1 µM): 100%

CNCc1ccccc1-c1csc([C@H](C)Nc2nc(C)nc3cc(OC)c(OC)cc23)c1
remaining binding (cell-free assay, competition with immobilised ligand; 1 µM): 100%

O=C(NCCCN1CCOCC1)c1ccc(Nc2ncc(Cl)c(-c3ccc(Cl)s3)n2)cc1
remaining binding (binding, competition with immobilised ligand; 1 µM): 100%

Nc1cnc(N2CCc3cc(S(=O)(=O)Nc4c(F)cc(Cl)cc4F)cc(N4CCCC4=O)c32)nc1
remaining binding (cell-free assay, competition with immobilised ligand; 1 µM): 100%

F[C@@H]1CCN(c2nccc(-c3cnn4ncccc34)n2)C1
remaining binding (binding; 1 µM): 100%

O=C(O)c1cc(-c2ccc(C3CCNCC3)cc2)c2ccc(-c3ccc(C(F)(F)F)cc3)cc2c1
remaining binding (cell-free assay, competition with immobilised ligand; 1 µM): 100%

O=C(c1ccc(Nc2ncc(Cl)c(-c3cc4ccccc4s3)n2)cc1)N1CCC(N2CCCC2)CC1
remaining binding (binding, competition with immobilised ligand; 1 µM): 100%

CNC(=O)c1ccc(Nc2ncc(C(F)(F)F)c(NCc3nccnc3N(C)S(C)(=O)=O)n2)cc1
remaining binding (cell-free assay, competition with immobilised ligand; 0.1 µM): 100%

COc1cnc(Nc2cccc(S(N)(=O)=O)c2)nc1N1CCN(c2ccccc2)CC1
remaining binding (binding, competition with immobilised ligand; 1 µM): 100%

Cc1cnn2ncc(-c3ccnc(N(C)C)n3)c2c1
remaining binding (binding; 1 µM): 100%

CC(=O)c1c(NS(C)(=O)=O)c2cc(-c3ccc(Cl)cc3)c(-c3ccc(Cl)cc3Cl)nc2n(C)c1=O
remaining binding (cell-free assay, competition with immobilised ligand; 1 µM): 100%

CN(C)c1nccc(-c2cnc3ncccn23)n1
remaining binding (binding; 1 µM): 100%

O=C(Nc1ccc(Oc2ccc(F)cc2)cc1)N1CCc2ncccc2[C@H]1c1ccc(F)cc1
remaining binding (cell-free assay, competition with immobilised ligand; 1 µM): 100%

CC1CCCN1c1nccc(-c2cnn3ncccc23)n1 (stereo not shown)
remaining binding (binding; 1 µM): 100%

CC(C)(C)c1ccc(-c2nc(CBr)nn2-c2cccc(O)c2)cc1
remaining binding (cell-free assay, competition with immobilised ligand; 10 µM): 100%
